Compound activity (PubChem BioAssay)
Most compounds without a hit are left out; they make up all but 3% or so of the library.
KCC2 mod: KCC2 cotransporter modulators, thallium flux, primary screen, cell-based, HEK293 KCC2, FluoZin-2 fluorescence, MLSMR | KCC2 cells, thallium flux FluoZin-2 fluorescence | B-score of Tl+ flux slope (higher = more flux/activation; lower = inhibition) at 10 µM | 190,000 compounds, 2.2% hits | AID 1456, 2008;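 active = thallium flux slope and its plate-corrected score both differing from the plate sample mean at a set confidence after two filtering rounds, in either direction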;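 also: slope of fluorescence scaled to starting intensity during 10 to 20 s after thallium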
ROMK primary: ROMK potassium channel modulators, primary screen, cell-based, thallium flux, MLSMR library | Tet-inducible ROMK, thallium flux fluorescence; actives lie on both sides | 130,000 compounds, 2% hits | ATP-sensitive inward rectifier potassium channel 1 (Homo sapiens), P48048 | B-score at 10 µM | AID 1918, 2009;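 active = signal ratio slope over the read window, or its plate-corrected B-score, at least 3 SD from the plate mean, either direction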;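 also: B-score of the F/F0 ratio slope over 7 to 12 s after thallium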
Target sequence (P48048 whole entry, looked up): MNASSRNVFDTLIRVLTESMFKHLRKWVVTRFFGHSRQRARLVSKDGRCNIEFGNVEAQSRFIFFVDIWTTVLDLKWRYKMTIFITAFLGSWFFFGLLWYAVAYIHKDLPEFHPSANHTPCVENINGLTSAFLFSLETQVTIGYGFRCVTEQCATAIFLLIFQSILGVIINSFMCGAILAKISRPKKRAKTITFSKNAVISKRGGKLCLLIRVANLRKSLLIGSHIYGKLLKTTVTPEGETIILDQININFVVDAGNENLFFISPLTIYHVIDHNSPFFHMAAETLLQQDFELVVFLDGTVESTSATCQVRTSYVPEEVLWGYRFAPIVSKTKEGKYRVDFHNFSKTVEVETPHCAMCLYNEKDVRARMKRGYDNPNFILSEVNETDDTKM
Rad51 HR inh: human RAD51 strand exchange inhibitors, primary screen, biochemical, fluorescence | DNA repair protein RAD51 homolog 1 (Homo sapiens), Q06609 | hRad51 DNA strand exchange, fluorescence dequenching | inhibition, % at 10 µM | 200,000 compounds, 0.085% hits | AID 1385, 2008;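 active = inhibition above 40% at the single screening dose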;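 also: 0% = DMSO control wells and 100% = blanks with heterologous ssDNA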
Target sequence (Q06609 whole entry, looked up): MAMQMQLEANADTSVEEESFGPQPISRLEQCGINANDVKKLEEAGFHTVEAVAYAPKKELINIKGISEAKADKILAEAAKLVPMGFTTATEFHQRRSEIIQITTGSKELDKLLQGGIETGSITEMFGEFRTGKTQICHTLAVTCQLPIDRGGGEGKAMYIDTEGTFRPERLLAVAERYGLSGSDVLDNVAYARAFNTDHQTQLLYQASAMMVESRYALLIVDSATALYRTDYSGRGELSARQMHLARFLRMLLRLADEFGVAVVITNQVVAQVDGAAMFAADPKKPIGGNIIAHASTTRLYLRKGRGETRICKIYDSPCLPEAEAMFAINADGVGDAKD
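System: hRad51 filaments on single-stranded DNA; reagent: Fluorescein- and BHQ1-tagged 47-mer duplex; compound dosing: one concentration, 10 µM final; timing: filaments 15 min 37 °C, then compound 30 min; measured by: fluorescein emission 520 nm, excitation 485 nm; benchmarks: per-plate controls and blanks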
PKD1 inh: inhibitors of human PKD1 kinase, biochemical, fluorescence polarization. AID 797, 2007. inhibition, % (no concentration beside the values). 200,000 compounds, 0.056% hits. PKD1 kinase fluorescence polarization assay; in the data active = inhibition above about 50%
KCC2 secondary: KCC2 modulators in sodium-free buffer, confirmation, cell-based, HEK293 KCC2, thallium flux, secondary assay. shares compounds with KCC2 mod. FluoZin2 fluorescence; active compounds read high. normalised thallium flux (F/F0 slope) at 10 µM. 3,700 compounds, 15% hits;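 active = thallium flux slope above the same plate's solvent-only control mean plus 3 SD; inconclusive = the two replicate wells disagree; inactive = no significant difference from solvent-only control wells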
KCC2 bumet counter: thallium flux persisting under bumetanide in KCC2 cells, confirmation, counter-screen for KCC2 modulator project, cell-based, HEK293 KCC2, FluoZin2, secondary assay 3; 3,700 compounds, 49% hits; HEK293-KCC2 + bumetanide/ouabain; active compounds read high; shares compounds with KCC2 mod; normalized thallium flux at 10 µM;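 active = thallium entry rate above the same plate's blocked-transporter control wells by more than 3 SD; inconclusive = the two repeat wells disagree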;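 also: raw slope of fluorescence over initial fluorescence between 10 and 20 s after thallium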
KCC2 secondary2: KCC2 modulators without ouabain present, confirmation, cell-based, HEK293 KCC2, thallium flux, FluoZin2, secondary assay 2 | shares compounds with KCC2 mod | thallium flux FluoZin2 fluorescence; actives lie on both sides; F/F0 rise rate, 10–20 s post-thallium | normalized thallium flux at 10 µM | 3,700 compounds, 23% hits;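 active = thallium flux slope more than 3 SD above or below the plate's solvent-only control mean, mostly below; inconclusive = the two repeat wells disagreed; inactive = no significant shift from solvent-only controls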;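 also: raw slope with 0.1% DMSO as baseline and bumetanide as block control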
HEK counter1: thallium flux modulation in parental HEK cells, confirmation, counter-screen for KCC2 modulator project, cell-based, counterscreen 1; thallium flux rate (normalised fluorescence) at 10 µM; HEK293 parental cells, thallium flux FluoZin2, ouabain; baseline-ratio fluorescence slope, 10–20 s after thallium; 3,700 compounds, 46% hits; shares compounds with KCC2 mod;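 active = thallium flux rate significantly above the same plate's solvent-only control wells, beyond their mean plus 3 SD; inconclusive = the two replicate wells gave conflicting results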
KCC2 ouabain: KCC2 inhibitors and activators, ouabain retest, confirmation, HEK-KCC2 cells; shares compounds with KCC2 mod; HEK293-KCC2, thallium flux FluoZin2 fluorescence; bidirectional: low = inhibitor, high = activator; 3,700 compounds, 48% hits; raw Tl+ flux slope (below DMSO = inhibition, above = activation) at 10 µM; AID 1717, 2009;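 active = thallium flux slope beyond 3 SD from same-plate DMSO control mean in most replicates, usually higher, sometimes lower; inconclusive = repeat tests gave conflicting results; inactive = no significant difference from controls in most replicates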;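 also: slope of initial-normalized fluorescence between seconds 10 and 20 after thallium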
HEK293 Tl flux2: native HEK Tl+ uptake effects, second counter-screen – HEK cells, counterscreen 2, counter-screen for KCC2 modulator project, confirmation | shares compounds with KCC2 mod | AID 1718, 2009 | thallium flux slope at 10 µM | HEK293 parental, thallium flux FluoZin-2 fluorescence slope | 3,700 compounds, 33% hits;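 active = thallium flux slope above the same plate's solvent-control mean plus 3 SD in both duplicate wells; inconclusive = duplicate wells that disagreed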;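 also: run without ouabain in cells lacking the KCC2 cotransporter; slope of fluorescence scaled to its starting value between 10 and 20 s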
* marks the source's active call; other numbers are inactive results; ? = inconclusive; . = not tested or not shown.

SMILES	KCC2 mod	ROMK primary	Rad51 HR inh	PKD1 inh	KCC2 secondary	KCC2 bumet counter	KCC2 secondary2	HEK counter1	KCC2 ouabain	HEK293 Tl flux2
O=c1c2cc(Cl)ccc2nc(-c2ccccc2Cl)n1O	8	0.0029	21	5	.	.	.	.	.	.
O=C(NCCc1ccccc1)[C@@H]1CC=C[C@@H]2CCN(C3CCCCC3)C(=O)[C@@H]21	.	.	1	.	.	.	.	.	.	.
O=C(NCCCCc1ccccc1)C1CC(c2ccccc2[N+](=O)[O-])=NO1 (stereo not drawn)	-6.4*	.	0	-1	0.006	0.0046	0.021*	0.0074	0.013*	0.0092
Nc1nc2ccccc2n1/N=C/c1ccc(-c2ccccc2)o1	.	0.13	.	-9	.	.	.	.	.	.
C/C(=N\Nc1ccc(C(=O)O)cc1)c1ccc(S(=O)(=O)NCc2ccco2)cc1	4.5*	.	-2	.	0.0087	0.0068	0.032	0.0072	0.021	0.01*
CSc1ccc(S(=O)(=O)Nc2c(C)cccc2C)cc1	0.28	0.14	6	1	.	.	.	.	.	.
COc1ccc(N2C(=O)CN(Cc3ccc(OC)c(OC)c3)C2=S)cc1	0.061	-0.091	-11	4	.	.	.	.	.	.
O=C(Nc1nc(-c2ccccc2)ns1)c1cccs1	.	.	.	-3	0.0069	0.005	0.026	0.0069	0.015*	0.0098
CN(C(=S)NC(=O)/C=C/c1ccc(F)cc1)C1CCCCC1	12*	-2	.	-1	0.012	0.072*	0.033	0.019*	?	0.014*
Nc1nc(-c2c(Cl)cccc2Cl)no1	.	.	-7	.	.	.	.	.	.	.
Cc1ccc(N2C(=O)CC(Nc3ccc(Cl)c(S(=O)(=O)N(C)C)c3)C2=O)c(C)c1 (stereo not drawn)	0.84	1.1	8	3	.	.	.	.	.	.
CC(/C=C1\SC(=S)N(C(C(=O)O)C(C)C)C1=O)=C\c1ccccc1 (stereo not drawn)	-3.3*	0.019	-2	1	0.0057	0.0047	0.025*	0.0068	?	0.011
COc1c(C)cc(S(=O)(=O)NC2CC(C)(C)NC(C)(C)C2)c(C)c1C	-1.3	.	4	2	.	.	.	.	.	.
CCc1c(-c2n[nH]c(=S)n2Cc2ccccc2)csc1C	14*	.	7	-13	?	0.066*	0.03	0.017*	0.035*	0.011*
CSc1cccc(NC(=O)C2CCN(S(=O)(=O)c3ccc(F)cc3)CC2)c1	.	.	-4	-3	0.0077	0.0053	0.034	0.0044	?	0.01
O=C(COc1ccccc1)NNC(=S)NC(=O)c1ccccc1	18*	2.2	-4	1	0.007	0.045*	0.05*	0.039*	0.043*	0.041*
Cc1ccc(NC(=O)CCn2ccc([N+](=O)[O-])n2)nc1	0.77	-0.42	3	-6	.	.	.	.	.	.
Cn1nc(C(=O)Nc2nc3ccc(S(C)(=O)=O)cc3s2)ccc1=O	4.7*	-0.12	.	3	0.012	0.021*	0.032	0.013*	0.026	?
COCc1cc(CN2CCCC2)c(O)c2ncccc12	.	0.84	-4	-11	.	.	.	.	.	.
CN1CCN(C(=O)c2cc(COc3c(F)cccc3F)on2)CC1c1ccccc1 (stereo not drawn)	-4*	.	13	-2	0.0071	0.0047	0.033	0.0067	0.015*	0.012
CCOC(=O)C(NC(=O)NCc1ccccc1OC)(OCC)C(F)(F)F (stereo not drawn)	-0.53	-0.47	-1	3	.	.	.	.	.	.
CCc1ccc(NC(=O)CCn2c(=O)oc3ccccc32)cc1	.	0.074	3	-6	0.0072	0.004	0.028	0.0071	?	0.0095
CCn1c(-c2csc3c2CCCC3)n[nH]c1=S	2	-1.3	1	-15	.	.	.	.	.	.
CCOc1ccc(C(=O)NCCCN(CC)CC)cc1	0.99	-0.11	3	-6	.	.	.	.	.	.
COCCNC(=S)N/N=C(\C)c1ccc(Cl)s1	32*	.	5	.	0.014*	0.06*	0.033	0.02*	0.039*	0.012*
SMILES	KCC2 mod	ROMK primary	Rad51 HR inh	PKD1 inh	KCC2 secondary	KCC2 bumet counter	KCC2 secondary2	HEK counter1	KCC2 ouabain	HEK293 Tl flux2
COc1cccc(C2c3c(oc4ccc(F)cc4c3=O)C(=O)N2CCCN2CCOCC2)c1 (stereo not drawn)	11*	.	.	0	0.0071	0.011*	0.03	0.013*	?	0.014*
CCCOCC(O)CC(Cc1ccccc1)C(=O)NN (stereo not drawn)	0.77	0.052	0	.	.	.	.	.	.	.
CCCCCn1c(=O)c(-c2nc3ccccc3[nH]2)c(O)c2ccccc21	-0.2	0.25	.	-9	.	.	.	.	.	.
O=C(NCCc1c[nH]c2ccccc12)c1cc(S(=O)(=O)N2CCCCC2)ccc1N1CCOCC1	.	0.69	-6	8	0.0059	0.0046	?	0.0069	0.015*	0.012
COc1ccccc1N=c1scc(-c2ccc3c(c2)NC(=O)CO3)n1CC1CCCO1 (stereo not drawn)	0.014	-0.78	-6	-4	.	.	.	.	.	.
O=C(CSc1nnc2ccccn12)NNC(=O)c1ccc(Br)cc1	-1.4	-0.72	7	-6	.	.	.	.	.	.
COc1cc(/C=C2\SC(=S)N(NC(=O)c3ccncc3)C2=O)ccc1O	-3	-2.1	-98	.	.	.	.	.	.	.
O=C(Cn1nc(-c2ccccc2F)ccc1=O)NCc1ccc2c(c1)OCO2	-3.9*	.	-7	4	?	0.0051	?	0.0077	0.014	0.01
CN(c1nc2ccccc2n2c(C3CC3)nnc12)S(=O)(=O)c1ccccc1	-0.43	.	.	.	.	.	.	.	.	.
Oc1ccc(C=Nc2ccc(N3CCOCC3)cc2)c(O)c1	-3.1	.	.	-5	.	.	.	.	.	.
